Test results taken from ChEMBL document CHEMBL1275496, “In vivo pharmacodynamic target investigation for micafungin against Candida albicans and C. glabrata in a neutropenic murine candidiasis model” (Antimicrob Agents Chemother, 2008).
≈ marks a conversion by molar mass, not a printed value. *1 amine or outer side, *2 acyl side, *3 side chain or, on linkers, in order; H or OH if unused. Where a SMILES comes first, the peptide text is derived from it. Bridges are numbered along the chain shown (N, C = ends). [ ]: non-standard residue; d: D form. The star is where a group is joined. hTyr(3S-OH,4S-OH,3'-OSO3H) = N[C@H](C(=O)O)[C@H](O)[C@@H](O)c1ccc(O)c(OS(=O)(=O)O)c1; Orn(4R-OH,5R-OH) = O=C([C@H](C[C@@H](O)[C@@H](O)N[*:3])N[*:1])[*:2]; Pro(3S-OH,4S-Me) = C[C@H]1CN[C@H](C(=O)O)[C@H]1O; X1 = CCCCCOc1ccc(-c2cc(-c3ccc(C(=O)*)cc3)no2)cc1; Gln(3R-OH) = NC(=O)C[C@@H](O)[C@H](N)C(=O)O; Hyp = O=C(O)[C@@H]1C[C@@H](O)CN1

Experiments:
[1] = Ratio of fAUC in ICR/Swiss neutropenic mouse at static dose of 2.18 mg/kg, ip after 24 hrs to MIC for Candida glabrata isolate 34341; type: functional; settings: route intraperitoneal
Nakaseomyces glabratus [2] = assay: Antifungal activity against Candida glabrata isolate 34341 by CLSI method; type: functional
Summary of the method: (§1)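 Broth microdilution per CLSI M27-A2. The MIC was read at partial inhibition (M1) and at complete inhibition (M2) against the drug-free control. Done in duplicate on four separate occasions and reported as the mean.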

[3] = Ratio of fAUC in ICR/Swiss neutropenic mouse at static dose of 1.98 mg/kg, ip after 24 hrs to MIC for Candida albicans isolate 580; type: functional; settings: route intraperitoneal
[4] = Ratio of AUC in ICR/Swiss neutropenic mouse at static dose of 3.76 mg/kg, ip after 24 hrs to MIC for Candida glabrata isolate 570; type: functional; settings: route intraperitoneal
[5] = Ratio of AUC in ICR/Swiss neutropenic mouse at 1-Log kill dose of 5.46 mg/kg, ip after 24 hrs to MIC for Candida glabrata isolate 5592; type: functional; settings: route intraperitoneal
Candida albicans [6] = assay: Antifungal activity against Candida albicans isolate K1 by CLSI method; type: functional
Summary of the method: (§2)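 Broth microdilution MIC per CLSI M27-A2. Two endpoints were read against the drug-free control well: partial inhibition (M1, CLSI recommended) and complete inhibition (M2). Tests were run in duplicate on four separate occasions, and the value is the mean.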

Candida albicans [7] = assay: Antifungal activity against Candida albicans isolate 98-17 by CLSI method; type: functional; summary of the method: as §2
[8] = Ratio of AUC in ICR/Swiss neutropenic mouse at 1-Log kill dose of 2.36 mg/kg, ip after 24 hrs to MIC for Candida albicans isolate 580; type: functional; settings: route intraperitoneal
[9] = Ratio of fAUC in ICR/Swiss neutropenic mouse at static dose of 0.41 mg/kg, ip after 24 hrs to MIC for Candida glabrata isolate 33609; type: functional; settings: route intraperitoneal
[10] = Ratio of AUC in ICR/Swiss neutropenic mouse at 1-Log kill dose of 20.6 mg/kg, ip after 24 hrs to MIC for Candida glabrata isolate 37661; type: functional; settings: route intraperitoneal
[11] = Ratio of fAUC in ICR/Swiss neutropenic mouse at static dose of 2.4 mg/kg, ip after 24 hrs to MIC for Candida glabrata isolate 35315; type: functional; settings: route intraperitoneal
Candida albicans [12] = assay: Fungistatic activity against Candida albicans isolate 580 infected in ICR/Swiss neutropenic mouse after 24 hrs; type: functional
Summary of the method: (§3)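 Neutropenic female ICR/Swiss mice received cyclophosphamide sc at 150 mg/kg on day −4, 100 mg/kg on day −1 and 100 mg/kg on day +2. Mice were infected iv via the tail vein, and ip micafungin in 0.15 M NaCl started 2 h later. Six dose levels from 0.078 to 80 mg/kg/24 h were given q24h for 4 days, 3 mice per dose. Kidney CFU were counted at 96 h. The static dose was derived from a sigmoid Emax (Hill) fit.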

Nakaseomyces glabratus [13] = assay: Antifungal activity against Candida glabrata isolate 570 infected in ICR/Swiss neutropenic mouse assessed as dose required for 1-log kill after 24 hrs; type: functional
Summary of the method: (§4)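 Neutropenic mice (cyclophosphamide sc 150 mg/kg day −4, 100 mg/kg day −1 and +2) infected iv by tail vein 2 h before therapy. Micafungin given ip every 24 h for 4 days at six fourfold-spaced dose levels, 0.078–80 mg/kg/24 h, 3 mice per group. Kidney CFU read at 96 h. Hill-model fit; dose giving 1 log10 below start-of-therapy burden.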

[14] = Ratio of AUC in ICR/Swiss neutropenic mouse at 1-Log kill dose of 4.08 mg/kg, ip after 24 hrs to MIC for Candida albicans isolate K1; type: functional; settings: route intraperitoneal
[15] = Ratio of fAUC in ICR/Swiss neutropenic mouse at static dose of 1.80 mg/kg, ip after 24 hrs to MIC for Candida glabrata isolate 5592; type: functional; settings: dose 1.8 mg/kg; route intraperitoneal
[16] = Ratio of AUC in ICR/Swiss neutropenic mouse at static dose of 1.80 mg/kg, ip after 24 hrs to MIC for Candida glabrata isolate 5592; type: functional; settings: dose 1.8 mg/kg; route intraperitoneal
[17] = Ratio of fAUC in ICR/Swiss neutropenic mouse at static dose of 0.06 mg/kg, ip after 24 hrs to MIC for Candida glabrata isolate 32930; type: functional; settings: route intraperitoneal
[18] = Ratio of AUC in ICR/Swiss neutropenic mouse at 1-Log kill dose of 7.89 mg/kg, ip after 24 hrs to MIC for Candida glabrata isolate 33616; type: functional; settings: route intraperitoneal
Nakaseomyces glabratus [19] = assay: Antifungal activity against Candida glabrata isolate 32930 infected in ICR/Swiss neutropenic mouse assessed as dose required for 1-log kill after 24 hrs; type: functional; summary of the method: as §4
[20] = Half life in Candida infected ICR/Swiss neutropenic mouse at 80 mg/kg, ip; type: ADME, organism-based; parameters: dose 80 mg/kg, route intraperitoneal; settings: in vivo
Summary of the method: (§5)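 Single intraperitoneal micafungin doses (80, 20, 5 mg/kg in 0.2 ml, 0.15 M NaCl) given to infected neutropenic mice. Serum was taken from 3 mice per time point at 1, 2, 4, 6, 8, 12, 24 and 48 h. Drug was measured by microbiologic assay with C. albicans K1 (LLOQ 0.12 μg/ml). Noncompartmental analysis; half-life by nonlinear least squares; AUC by trapezoidal rule.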

[21] = AUC in healthy human at 100 mg/day; type: ADME, organism-based; settings: plasma
[22] = Ratio of AUC in ICR/Swiss neutropenic mouse at 1-Log kill dose of 6.70 mg/kg, ip after 24 hrs to MIC for Candida glabrata isolate 570; type: functional; settings: dose 6.7 mg/kg; route intraperitoneal
[23] = AUC (0 to infinity) in Candida infected ICR/Swiss neutropenic mouse at 5 mg/kg, ip; type: ADME, organism-based; parameters: dose 5 mg/kg, route intraperitoneal, time infinity; settings: plasma; summary of the method: as §5
[24] = Ratio of AUC in ICR/Swiss neutropenic mouse at 1-Log kill dose of 4.26 mg/kg, ip after 24 hrs to MIC for Candida glabrata isolate 34341; type: functional; settings: route intraperitoneal
Nakaseomyces glabratus [25] = assay: Fungistatic activity against Candida glabrata isolate 33609 infected in ICR/Swiss neutropenic mouse after 24 hrs; type: functional; summary of the method: as §3
[26] = Cmax in Candida infected ICR/Swiss neutropenic mouse at 80 mg/kg, ip; type: ADME, organism-based; parameters: dose 80 mg/kg, route intraperitoneal; settings: in vivo; summary of the method: as §5
Nakaseomyces glabratus [27] = assay: Antifungal activity against Candida glabrata isolate 513 by CLSI method; type: functional; summary of the method: as §2
[28] = Ratio of AUC in ICR/Swiss neutropenic mouse at static dose of 1.34 mg/kg, ip after 24 hrs to MIC for Candida glabrata isolate 513; type: functional; settings: route intraperitoneal
Nakaseomyces glabratus [29] = assay: Antifungal activity against Candida glabrata isolate 33616 by CLSI method; type: functional; summary of the method: as §1
Homo sapiens = species on record: Homo sapiens; assay: fAUC in healthy human at 100 mg/day; type: ADME, organism-based; settings: in vivo
[30] = Ratio of fAUC in ICR/Swiss neutropenic mouse at static dose of 1.34 mg/kg, ip after 24 hrs to MIC for Candida glabrata isolate 513; type: functional; settings: route intraperitoneal
[31] = AUC (0 to infinity) in Candida infected ICR/Swiss neutropenic mouse at 80 mg/kg, ip; type: ADME, organism-based; parameters: time infinity, dose 80 mg/kg, route intraperitoneal; settings: plasma; summary of the method: as §5
[32] = Ratio of AUC in ICR/Swiss neutropenic mouse at static dose of 2.84 mg/kg, ip after 24 hrs to MIC for Candida albicans isolate K1; type: functional; settings: route intraperitoneal

CCCCCOc1ccc(-c2cc(-c3ccc(C(=O)N[C@H]4C[C@@H](O)[C@@H](O)NC(=O)[C@@H]5[C@@H](O)[C@@H](C)CN5C(=O)[C@H]([C@H](O)CC(N)=O)NC(=O)[C@H]([C@H](O)[C@@H](O)c5ccc(O)c(OS(=O)(=O)O)c5)NC(=O)[C@@H]5C[C@@H](O)CN5C(=O)[C@H]([C@@H](C)O)NC4=O)cc3)no2)cc1 [MICAFUNGIN] (X1-[Orn(4R-OH,5R-OH)]T[Hyp][hTyr(3S-OH,4S-OH,3'-OSO3H)][Gln(3R-OH)][Pro(3S-OH,4S-Me)]; lactam 1-C)
fAUC/MIC [1]: 2.51
MIC (Nakaseomyces glabratus [2]): 0.12 µg/mL (≈ 0.0945 µM)
MIC50 (Nakaseomyces glabratus [2]): 0.06 µg/mL (≈ 0.0472 µM)
fAUC/MIC [3]: 19.6
RatioAUC/MIC [4]: 6933
RatioAUC/MIC [5]: 10000
MIC (Candida albicans [6]): 0.03 µg/mL (≈ 0.0236 µM)
MIC50 (Candida albicans [6]): 0.016 µg/mL (≈ 0.0126 µM)
MIC (Candida albicans [7]): 0.06 µg/mL (≈ 0.0472 µM)
MIC50 (Candida albicans [7]): 0.03 µg/mL (≈ 0.0236 µM)
RatioAUC/MIC [8]: 1686
fAUC/MIC [9]: 1.9
RatioAUC/MIC [10]: 2080
fAUC/MIC [11]: 2.8
Activity (Candida albicans [12]): 1.98 mg/kg
Activity (Nakaseomyces glabratus [13]): 6.7 mg/kg
RatioAUC/MIC [14]: 7533
fAUC/MIC [15]: 8.4
RatioAUC/MIC [16]: 3333
fAUC/MIC [17]: 0.5
RatioAUC/MIC [18]: 848
Activity (Nakaseomyces glabratus [19]): 1.69 mg/kg
half-life [20]: 16 h
AUC [21]: 126 µg·h/mL
RatioAUC/MIC [22]: 12066
AUC(0-inf) [23]: 138 µg·h/mL
RatioAUC/MIC [24]: 1960
Activity (Nakaseomyces glabratus [25]): 0.41 mg/kg
Cmax [26]: 53 µg/mL
MIC (Nakaseomyces glabratus [27]): 0.03 µg/mL (≈ 0.0236 µM)
MIC50 (Nakaseomyces glabratus [27]): 0.016 µg/mL (≈ 0.0126 µM)
RatioAUC/MIC [28]: 2467
MIC (Nakaseomyces glabratus [29]): 0.5 µg/mL (≈ 0.394 µM)
MIC50 (Nakaseomyces glabratus [29]): 0.25 µg/mL (≈ 0.197 µM)
fAUC (Homo sapiens): 0.32 µg·h/mL
fAUC/MIC [30]: 6.2
AUC(0-inf) [31]: 1400 µg·h/mL
RatioAUC/MIC [32]: 5200
